Test results reported in ChEMBL document CHEMBL3352568, “Synthesis and evaluation of in vitro antimycobacterial activity of novel 1H-benzo[d]imidazole derivatives and analogues” (Eur J Med Chem, 2015).
Converted amounts (≈) assume the structure as drawn.

test system: Mycobacterium tuberculosis variant bovis; experiment: Antimicrobial activity against Mycobacterium bovis by two-fold serial dilution method; assay type: functional
Procedure, shortened: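 Classical test-tube successive two-fold dilution in Youmans' modification of Proskauer and Beck liquid medium with 10% bovine serum. Inocula from 14-day-old cultures. Compounds dissolved in ethylene glycol (stock 10 mg/mL), diluted in medium to 0.75–100 µg/mL. Incubated at 37 °C. MIC is the lowest concentration inhibiting growth relative to a compound-free control.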

Question: For `Brc1ccc2[nH]c(CCC3CCCCC3)nc2c1`, which MIC is on record?
Answer: 0.75 µg/mL (≈ 2.44 µM)

Question: How did the MIC turn out when `Cc1cc2nc(CCC3CCCCC3)[nH]c2cc1C` was run?
Answer: 0.75 µg/mL (≈ 2.93 µM)

Question: `Fc1ccc2[nH]c(CCC3CCCCC3)nc2c1` was tested. Which MIC did it give?
Answer: 3.1 µg/mL (≈ 12.6 µM)

Question: `Cc1ccc2[nH]c(CCC3CCCCC3)nc2c1` was tested. Which MIC did it give?
Answer: 12.5 µg/mL (≈ 51.6 µM)

Question: Which MIC does the source give for `Clc1cc2nc(CCCC3CCCCC3)[nH]c2cc1Cl` here?
Answer: 25 µg/mL (≈ 80.3 µM)

Question: For `Cc1ccc2[nH]c(-c3cc(-c4ccccc4)ccn3)nc2c1`, which MIC is on record?
Answer: 25 µg/mL (≈ 87.6 µM)

Question: Which MIC does the source give for `Cc1cc2nc(CCCc3ccccc3)[nH]c2cc1C` here?
Answer: 6.2 µg/mL (≈ 23.5 µM)

Question: With `Clc1cc2nc(CCC3CCCCC3)[nH]c2cc1Cl` as the molecule, how does the MIC read?
Answer: 1.5 µg/mL (≈ 5.05 µM)

Question: Which MIC does the source give for `Cc1ccc2[nH]c(CCCc3ccccc3)nc2c1` here?
Answer: 25 µg/mL (≈ 99.9 µM)

Question: Which MIC does the source give for `Clc1ccc2[nH]c(CCC3CCCCC3)nc2c1` here?
Answer: 0.75 µg/mL (≈ 2.85 µM)

Question: How did the MIC turn out when `O=[N+]([O-])c1ccc2[nH]c(CCC3CCCCC3)nc2c1` was run?
Answer: 3.1 µg/mL (≈ 11.3 µM)

Question: `Clc1cc2nc(CCCc3ccccc3)[nH]c2cc1Cl` was tested. Which MIC did it give?
Answer: 3.1 µg/mL (≈ 10.2 µM)

Question: How did the MIC turn out when `Fc1ccc2[nH]c(CCCC3CCCCC3)nc2c1` was run?
Answer: 6.2 µg/mL (≈ 23.8 µM)
